M5 ag: CHRM5 agonism in calcium assay | P08912 | CHO-K1 hM5 cells, Fluo-8 calcium fluorescence; 0% DMSO wells, 100% maximal acetylcholine response | activation, % at 3 µM | 0.19% of 360,000 active;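 active = activation above the run's mean over test compounds plus 3 SD, cut at about 23% in these data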;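 also: signal is peak over basal fluorescence ratio across the kinetic read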
Target sequence (P08912 whole entry, looked up): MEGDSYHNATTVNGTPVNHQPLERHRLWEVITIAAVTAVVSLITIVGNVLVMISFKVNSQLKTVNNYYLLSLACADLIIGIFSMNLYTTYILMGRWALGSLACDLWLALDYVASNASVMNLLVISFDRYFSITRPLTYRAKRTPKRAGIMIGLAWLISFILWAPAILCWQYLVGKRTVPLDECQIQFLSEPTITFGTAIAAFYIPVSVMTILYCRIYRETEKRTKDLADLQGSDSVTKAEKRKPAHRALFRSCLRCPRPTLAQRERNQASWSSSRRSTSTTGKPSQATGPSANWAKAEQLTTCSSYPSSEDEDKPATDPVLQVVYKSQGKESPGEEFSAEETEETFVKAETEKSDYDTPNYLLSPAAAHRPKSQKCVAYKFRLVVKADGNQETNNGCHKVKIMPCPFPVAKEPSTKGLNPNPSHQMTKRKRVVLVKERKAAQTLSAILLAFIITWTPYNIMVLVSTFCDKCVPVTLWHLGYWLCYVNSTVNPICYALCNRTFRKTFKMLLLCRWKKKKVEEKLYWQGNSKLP
CHRM5 antagonist: CHRM5 antagonism in calcium assay; 0.59% of 360,000 active; CHO-hM5 cells, Fluo-8 calcium fluorescence, ACh EC80; AID 624040; P08912; inhibition, % at 3 µM;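 active = inhibition above a per-plate cutoff, the mean of that plate's test compounds plus 3 SD, cut at about 27% in these data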
M4 antag: CHRM4 antagonism in calcium assay. P08173. CHO-hM4 cells, ACh EC80, Fluo-8 calcium fluorescence. inhibition, % at 3 µM. 0.73% of 360,000 active. AID 624125;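 active = inhibition above its plate's cutoff, the mean inhibition of sample wells plus 3 SD, cut at about 27% in these data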
CHRM4 PAM: CHRM4 positive allosteric modulation; P08173; CHO-K1 hM4/Gqi5, Fluo-8 calcium fluorescence, ACh EC20; 0% = ACh EC20, 100% = maximal ACh; activation, % at 3 µM; 0.4% of 360,000 active;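 active = activation above its plate's cutoff, the mean activation of sample wells plus 3 SD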
M4 ag: CHRM4 agonism in calcium assay; CHO-K1 hM4/Gqi5, Fluo-8 calcium fluorescence; vehicle 0%, full acetylcholine response 100%; activation, % at 3 µM; AID 624127; P08173; 0.14% of 360,000 active;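 active = activation above the run mean over all test wells plus 3 SD, cut at about 32% in these data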;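 also: peak over basal fluorescence ratio per well then scaled between controls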
M5 PAM: CHRM5 positive allosteric modulation. P08912. CHO-K1 hM5, Fluo-8 calcium, ACh EC20 PAM; 0% = ACh EC20, 100% = ACh EC100. activation, % at 3 µM. AID 624038. 0.3% of 360,000 active;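 active = activation above the run cutoff, the mean activation of all test compounds plus 3 SD, cut at about 18% in these data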
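Replicates: One well per compound, no replicates | System: Human M5 receptor in CHO-K1 cells | Benchmarks: Low control EC20 acetylcholine (0%), high control EC100 acetylcholine (100%) | Probe or stimulus: Acetylcholine, EC20 level | Times: Fluo-8 loading 80 min at 37 °C plus 30 min room temperature | Signal: Intracellular calcium via Fluo-8 fluorescence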
Each line names hits and unclear results; the compound was inactive in the other large screens. Sampled rows, rich in hits. Any-hit rate of the full collection: about 1.8%.

CCCC(=O)Nc1cccc(-c2nc3ccccc3c(=O)o2)c1	CHRM4 PAM 25
Cc1cc(C)n(-c2nc(Nc3ccccc3C(F)(F)F)nc(-n3nc(C)cc3C)n2)n1	CHRM5 antagonist 30
Cc1ccc(C(=O)NCc2ccco2)cc1Br	CHRM4 PAM 20
CC(C)[C@H](NC(=O)c1ccc(C(C)(C)C)cc1)C(=O)N1CCN(Cc2ccc3c(c2)OCO3)CC1	none
Cc1ccc(-n2c(-c3ccco3)n[nH]c2=S)cc1	none
O=C(CCN1CCCCCC1)c1ccccc1	none
CCOC(=O)[C@H]1[C@H]2COc3ccc(OC)cc3[C@@H]2N2C(=O)CN(Cc3ccc(F)cc3)C(=O)[C@@]12C	M4 antag 42
COc1cccc2c1C(=O)c1c(O)c3c(c(O)c1C2=O)C[C@@](O)(C(=O)CO)C[C@@H]3O[C@H]1C[C@H](N)[C@@H](O)[C@H](C)O1	none
O=c1/c(=C/c2ccccc2)sc2nnc(-c3cccs3)n12	M5 PAM 19
O=C(/C=C/c1cc2ccccc2o1)c1ccccc1O	none
COc1ccc(C(C)NC(=O)Cc2ccc(Br)cc2)cc1 (centres undefined)	M4 ag 37.3
C#CC1CCCCC1NC(=O)Nc1cnccc1C(F)(F)F (centres undefined)	none
CC(C)NC(=O)N(O)C1N(C(C)C)C(=O)N(Cc2ccc3c(c2)OCO3)C1(C)C (centres undefined)	M4 antag 30
O=C(O)/C=C/C(=O)N1CCN(C(c2ccccc2)c2ccccc2)CC1	CHRM5 antagonist 27, M4 antag 30
Cn1c(=O)[nH]c(=O)c2c1nc(SCC(=O)O)n2CCOc1ccccc1	M4 antag 54
O=C1c2ccccc2NC(c2ccccc2)N1Cc1ccccc1 (centres undefined)	none
CCN(C(=O)COC(=O)c1nc(Cl)ccc1Cl)c1c(N)n(Cc2ccccc2)c(=O)[nH]c1=O	none
COC(=O)c1cc(S(=O)(=O)NCCN2CCN(c3ccccc3F)CC2)c[nH]1	none
COc1ccc(CN2CCCC(C(=O)c3ccc(SC)cc3)C2)cc1Cn1cccn1 (centres undefined)	M4 antag 37
COC(=O)c1sc(C(C)(C)C)cc1CS(=O)(=O)c1ccccn1	M5 PAM 22
CN(C)c1ccc(/C=C2\Oc3ccc(C#Cc4cccc(N)c4)cc3C2=O)cc1	M5 ag 67, CHRM5 antagonist 33, M4 ag 96
NC(=O)N/N=C/c1c(F)c(F)c(F)c(F)c1F	none
CCOC(=O)c1nc2c(ccc3ccccc32)cc1C	none
CCn1c2ccccc2c2cc(CN3CCN(S(C)(=O)=O)CC3)ccc21	none
COc1ccc(CCNC(=O)COC(=O)c2cc(S(=O)(=O)N3CCOCC3)ccc2C)cc1OC	none
COc1ccc(CN2C(=O)C(CC(=O)NCC3CCCCC3)CC(C(=O)N(C(C)C)C(C)C)=C2C)cc1 (centres undefined)	none
COc1ccc2c(C)cc(=O)[nH]c2c1	CHRM4 PAM 23.1, M5 PAM 39.9
Cc1ccc(NC(=O)c2ccccc2NS(=O)(=O)c2ccc(Cl)s2)cc1S(=O)(=O)N1CCOCC1	CHRM5 antagonist 32
Cn1ccnc1SCC(=O)NC1CC1	CHRM4 PAM 49
CCC(Oc1ccc(Br)cc1)C(=O)N1CCN(c2ncccn2)CC1 (centres undefined)	none
c1csc(CCNc2ncnc3sc4c(c23)CCC4)c1	CHRM5 antagonist 32
Oc1ccc(O)c(-c2cnns2)c1	none
O=C1CC(NNC(=O)c2cccc(F)c2)C(=O)N1 (centres undefined)	none
COc1ccccc1N(C)S(=O)(=O)c1ccc(C(=O)Nc2cccc(S(=O)(=O)N3CCOCC3)c2)cc1	none
Cc1ccc2nc(COC(=O)c3ccc(Cl)nc3)cc(=O)n2c1	none
O=C(NC1CC1)c1cccc2c1C(=O)c1ccc(N3CCC(Cc4ccccc4)CC3)cc1S2(=O)=O	M4 antag 27
COc1ccc(CNC(=O)C2CC(c3ccc(F)cc3)=NO2)cc1 (centres undefined)	CHRM4 PAM 36
O=C(O)C1CCN(S(=O)(=O)c2ccc3[nH]ccc3c2)CC1	none
Cc1cccc(C)c1-n1nnnc1C(c1cccs1)N1CCN(C/C=C/c2ccccc2)CC1 (centres undefined)	CHRM5 antagonist 29
COc1ccc(C2C(C#N)=C(N)Oc3cc(O)ccc32)cc1OC (centres undefined)	none
Cc1nc2c(OCc3ccc(C(F)(F)F)cc3)cccn2c1N(C)Cc1cccs1	none
COC(=O)c1sc(S(=O)(=O)N2CCCCC2C)c(C(=O)OC)c1C (centres undefined)	none
CC(Sc1nc(N)cc(=O)[nH]1)C(=O)Nc1ccc(N2CCOCC2)cc1 (centres undefined)	none
CN1CCCN=C1COC(=O)C(O)(c1ccccc1)C1CCCCC1 (centres undefined)	CHRM5 antagonist 99, M4 antag 99
CCC(C(=O)Nc1cc(Cl)ccc1OC)c1ccccc1 (centres undefined)	M5 PAM 19
CC(=O)OC[C@]1(OC(C)=O)C[C@@]23CC[C@H]4[C@@](C)(CCC[C@@]4(C)C(=O)O)[C@@H]2CC[C@@H]1C3	none
CCC(C)c1ccccc1NC(=O)C(C)OC(=O)CN1C(=O)NC(C)(C)C1=O (centres undefined)	CHRM4 PAM 26.4
COc1ccc(NC(=O)c2nc(S(=O)(=O)Cc3cccc(C)c3)ncc2Cl)c(OC)c1	none
O=C(Oc1coc(CSc2ncccn2)cc1=O)c1ccc(Br)o1	none
S=C(NCCCN1CCOCC1)N(Cc1ccccc1)Cc1ccccc1	CHRM5 antagonist 31
CCOC(=O)C1(C)CCCCN1C(=O)c1cccc(Cl)c1 (centres undefined)	none
CCN(CC)S(=O)(=O)c1ccc(Cl)c(C(=O)NCc2ccco2)c1	none
COC(=O)c1cc(S(=O)(=O)N2CCOCC2)ccc1Sc1ccccc1N	CHRM4 PAM 22.1
Cc1ccc(NC(=O)C(NS(=O)(=O)c2cccc3nsnc23)C(C)C)nc1 (centres undefined)	none
O=C(Nc1ccn(CCCNCC2CCCO2)c(=O)n1)OCc1ccccc1 (centres undefined)	none
COc1ccccc1NC(=O)c1ccc2[nH]c(C)c(C)c2c1	none
Cc1ccc(-n2c(-c3ccccc3)c[n+]3c2CCc2ccccc2-3)c(C)c1	CHRM5 antagonist 35
C/C(=N\NC(=O)CO/N=C(\C)c1cccs1)c1ccc(N)cc1	M4 antag 29
O=C(NC1CCSC1=O)C1CCCCC1 (centres undefined)	none
C(#CCN1CCCC1)CC(c1ccccc1)c1ccccc1	CHRM5 antagonist 75, M4 antag 69
Cc1ccc2nc(SC(C)C(=O)N3CCOCC3)[nH]c2c1 (centres undefined)	CHRM4 PAM 31
CCOCCCNC(=O)c1ccc(CN2CCc3ccccc3C2)cc1	none
CCC(C(=O)NC1CCCC1)n1c(-c2ccnc3ccccc23)nc2ccccc21 (centres undefined)	none
